Each block holds one compound with its values, some of them ahead of it.
Assays:
Format in all cases: functional
SNB-75 = test: Growth inhibition of human SNB75 cells
Method in brief: (§1)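 NCI 60 human tumour cell line panel grown in RPMI1640 with 5% fetal calf serum and 2 mM L-glutamine. Cells seeded at a density set by each line's growth characteristics and preincubated 24 h. Compounds added in DMSO at 10^-4 to 10^-8 M (five 10-fold dilutions) and left 48 h continuously. Growth read by sulforhodamine B protein stain. GI50 is the molar concentration giving 50% net growth inhibition.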

IGROV-1 = test: Growth inhibition of human IGROV1 cells; method in brief: as §1
ACHN = test: Growth inhibition of human ACHN cells; method in brief: as §1
EKVX = test: Growth inhibition of human EKVX cells; method in brief: as §1
Malme-3M = test: Growth inhibition of human MALME3M cells; method in brief: as §1
HOP-92 = test: Growth inhibition of human HOP92 cells; details: for TGI: read-out: Log TGI (converted); method in brief: as §1
HCT-15 = test: Growth inhibition of human HCT15 cells; method in brief: as §1
MDA-MB-231 = test: Growth inhibition of human MDA-MB-231 cells; details: for TGI: read-out: Log TGI (converted); method in brief: as §1
SK-OV-3 = test: Growth inhibition of human SKOV3 cells; method in brief: as §1
HL-60 = test: Growth inhibition of human HL60 cells; details: for TGI: read-out: Log TGI (converted); method in brief: as §1
SK-MEL-5 = test: Growth inhibition of human SK-MEL5 cells; details: for TGI: read-out: Log TGI (converted); method in brief: as §1
SR = test: Growth inhibition of human SR cells; details: for TGI: read-out: Log TGI (converted); method in brief: as §1
MCF7 = test: Growth inhibition of human MCF7 cells; details: for TGI: read-out: Log TGI (converted); method in brief: as §1
LOX IMVI = test: Growth inhibition of human LOXIMVI cells; method in brief: as §1
U-251 = test: Growth inhibition of human U251 cells; method in brief: as §1
KM12 = test: Growth inhibition of human KM12 cells; method in brief: as §1
A498 = test: Growth inhibition of human A498 cells; details: for TGI: read-out: Log TGI (converted); method in brief: as §1
COLO 205 = test: Growth inhibition of human COLO205 cells; details: for TGI: read-out: Log TGI (converted); method in brief: as §1
UO-31 = test: Growth inhibition of human UO31 cells; method in brief: as §1
CAKI-1 = test: Growth inhibition of human CAKI1 cells; method in brief: as §1
RPMI-8226 = test: Growth inhibition of human RPMI8226 cells; method in brief: as §1
MOLT-4 = test: Growth inhibition of human MOLT4 cells; details: for TGI: read-out: Log TGI (converted); method in brief: as §1
[1] = Growth inhibition of human ADR-RES cells; method in brief: as §1
HCC 2998 = test: Growth inhibition of human HCC2998 cells; method in brief: as §1
NCI-H522 = test: Growth inhibition of human NCI-H522 cells; method in brief: as §1
HCT-116 = test: Growth inhibition of human HCT116 cells; method in brief: as §1
UACC-257 = test: Growth inhibition of human UACC257 cells; method in brief: as §1
T47D = test: Growth inhibition of human T47D cells; method in brief: as §1
RXF 393 = test: Growth inhibition of human RXF393 cells; method in brief: as §1
NCI-H460 = test: Growth inhibition of human NCI-H460 cells; method in brief: as §1
SK-MEL-2 = test: Growth inhibition of human SKMEL2 cells; method in brief: as §1
PC-3 = test: Growth inhibition of human PC3 cells; method in brief: as §1
CCRF-CEM = test: Growth inhibition of human CCRF-CEM cells; method in brief: as §1
K562 = test: Growth inhibition of human K562 cells; method in brief: as §1
SF-295 = test: Growth inhibition of human SF295 cells; method in brief: as §1

Structure (SMILES): Cc1cc(Cl)ccc1Nc1nc(C(F)(F)F)ccc1C(=O)N1CCN(c2cccc(Cl)c2)CC1
GI50 (SNB-75): 1.12 µM
GI50 (IGROV-1): 1.78 µM

GI50 (ACHN): 2.75 µM
GI50 (HCT-15): 2.57 µM
GI50 (MDA-MB-231): 2.04 µM
GI50 (SK-OV-3): 2.45 µM
GI50 (HL-60): 2.04 µM
GI50 (SK-MEL-5): 2.82 µM
GI50 (MCF7): 2.29 µM
GI50 (U-251): 3.02 µM
GI50 (COLO 205): 2.51 µM
Structure (SMILES): Cc1cc(Cl)ccc1Nc1nc(C(F)(F)F)ccc1C(=O)Nc1cccc(C(F)(F)F)c1
TGI (ACHN; read-out: Log TGI (converted)): 8.91 µM
GI50 (EKVX): 1.86 µM
GI50 (Malme-3M): 2 µM
TGI (Malme-3M; read-out: Log TGI (converted)): 9.12 µM
GI50 (HOP-92): 2.19 µM
TGI (HOP-92): 8.13 µM
TGI (HCT-15; read-out: Log TGI (converted)): 7.41 µM
TGI (MDA-MB-231): 8.13 µM
TGI (HL-60): 4.68 µM
TGI (SK-MEL-5): 9.33 µM
GI50 (SR): 2.57 µM
TGI (SR): 8.32 µM
TGI (MCF7): 7.76 µM
GI50 (LOX IMVI): 2.82 µM
TGI (LOX IMVI; read-out: Log TGI (converted)): 8.51 µM
TGI (U-251; read-out: Log TGI (converted)): 9.77 µM
GI50 (KM12): 2.09 µM
GI50 (A498): 2.82 µM
TGI (A498): 7.41 µM
TGI (COLO 205): 6.17 µM

Structure (SMILES): Cc1ccc(Cl)cc1Nc1nc(C(F)(F)F)ccc1C(=O)N1CCN(c2cccc(Cl)c2)CC1
GI50 (SR): 2.75 µM

GI50 (SK-MEL-5): 0.955 µM
Structure (SMILES): COc1ccc(N2CCN(C(=O)c3ccc(C(F)(F)F)nc3Nc3cc(Cl)ccc3C)CC2)cc1
GI50 (HOP-92): 1.48 µM
TGI (HOP-92): 7.94 µM
GI50 (IGROV-1): 0.0513 µM
GI50 (UO-31): 1.7 µM
GI50 (CAKI-1): 1.38 µM

GI50 (RPMI-8226): 2.34 µM
GI50 (MOLT-4): 2.75 µM
GI50 (MDA-MB-231): 2.29 µM
GI50 (SK-OV-3): 1.74 µM
GI50 (HCC 2998): 1.78 µM
GI50 (NCI-H522): 1.78 µM
GI50 (HCT-116): 2.4 µM
GI50 (T47D): 2.24 µM
GI50 (NCI-H460): 2.82 µM
GI50 (SK-MEL-5): 2.19 µM
GI50 (MCF7): 2.51 µM
GI50 (SK-MEL-2): 2.45 µM
GI50 (PC-3): 2.09 µM
GI50 (CCRF-CEM): 2.82 µM
GI50 (COLO 205): 1.74 µM
Structure (SMILES): Cc1ccc(Cl)cc1Nc1nc(C(F)(F)F)ccc1C(=O)Nc1cccc(C(F)(F)F)c1
TGI (MOLT-4): 10 µM
GI50 (HOP-92): 2.19 µM
TGI (HOP-92): 8.71 µM
TGI (MDA-MB-231): 9.55 µM
GI50 [1]: 2.14 µM
TGI ([1]; read-out: Log TGI (converted)): 7.59 µM
TGI (SK-OV-3; read-out: Log TGI (converted)): 5.5 µM
TGI (HCC 2998; read-out: Log TGI (converted)): 4.47 µM
GI50 (IGROV-1): 1.7 µM
TGI (NCI-H522; read-out: Log TGI (converted)): 6.31 µM
GI50 (UACC-257): 2.95 µM
TGI (UACC-257; read-out: Log TGI (converted)): 8.32 µM
TGI (T47D; read-out: Log TGI (converted)): 8.91 µM
GI50 (RXF 393): 2.69 µM
TGI (RXF 393; read-out: Log TGI (converted)): 7.94 µM
TGI (NCI-H460; read-out: Log TGI (converted)): 10 µM
TGI (SK-MEL-5): 4.47 µM
TGI (MCF7): 9.55 µM
TGI (SK-MEL-2; read-out: Log TGI (converted)): 6.61 µM
GI50 (A498): 2.95 µM
TGI (A498): 8.51 µM
TGI (COLO 205): 3.39 µM

GI50 (RPMI-8226): 2.09 µM
GI50 (MOLT-4): 1.55 µM
GI50 (MDA-MB-231): 1.66 µM
GI50 (K562): 2.4 µM
GI50 (HL-60): 2.4 µM
GI50 (MCF7): 2.4 µM
Structure (SMILES): COc1ccc(NC(=O)c2ccc(C(F)(F)F)nc2Nc2ccc(Cl)cc2C)cc1Cl
TGI (RPMI-8226; read-out: Log TGI (converted)): 4.9 µM
TGI (MOLT-4): 4.9 µM
TGI (MDA-MB-231): 6.76 µM
TGI (HL-60): 5.37 µM
GI50 (SF-295): 2.34 µM
GI50 (SR): 1.7 µM
TGI (SR): 6.46 µM

Structure (SMILES): Cc1ccc(Cl)cc1Nc1nc(C(F)(F)F)ccc1C(=O)N1CCN(c2ccc(F)cc2)CC1
GI50 (SNB-75): < 0.01 µM
GI50 (IGROV-1): 0.132 µM
GI50 (CAKI-1): 1.51 µM
